In ChEMBL document CHEMBL1127020, “3-Quinolinecarboxamides. A series of novel orally-active antiherpetic agents” (1993):
Values after ≈ are worked out from the molar mass of the structure shown. Active and inactive are the calls of the source. The rule behind the calls is not given here.

Tests used:
[1] = test system: Mus musculus; test: Tested in vivo for minimum effective dose against herpes simplex virus-2 (HSV-2) by oral administration in female mice;not active; assay type: functional, organism-based
Summary of the method: (§1)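 Swiss female ICR mice (13–15 g) infected intravaginally with HSV-2 (Curtis) at a dose set for 80% mortality. Compound suspended in 1% gum tragacanth/2% Tween 80, given intragastrically at serial 2-fold doses, 20 mice per dose, 2 h before infection then twice daily for 5 d. Mortality followed 14 d; MED = lowest dose with survival differing from placebo (Mantel-Cox, Breslow).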

[2] = test system: Human alphaherpesvirus 2; test: In vivo maximum tolerated dose against herpes simplex virus-2 (HSV-2) by oral administration in female mice; assay type: functional
[3] = test system: Human alphaherpesvirus 2; test: (§2) In vitro minimum inhibitory concentration against herpes simplex virus-2 (HSV-2) by plaque-reduction assay in vero cells; assay type: functional
[4] = test system: Human alphaherpesvirus 2; test: In vitro maximum tolerated level against herpes simplex virus-2 (HSV-2) by plaque-reduction assay in vero cells; assay type: functional
[5] = test system: Human alphaherpesvirus 2; test: (§3) Minimum effective dose against herpes simplex virus-2 (HSV-2) by oral administration in female mice.; assay type: functional, organism-based; summary of the method: as §1
[6] = test system: Human alphaherpesvirus 2; test: as §3; assay type: functional; details: Human alphaherpesvirus 2, po; read-out: MED
[7] = test system: Vero; test: as §2; assay type: functional, cell-based; details: Chlorocebus sabaeus
Summary of the method: (§4)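 Vero monolayers (2 days old, confluent; Hank's MEM + 5% inactivated FCS, 37 °C, 2% CO2) infected with ~80 PFU; after 1-h adsorption, overlay of M199/5% FCS with 1:150 human immune serum globulin plus serial 2-fold compound dilutions (1:200 from DMSO). 3 d incubation, glutaraldehyde fix, crystal violet stain, plaque count. MIC = lowest concentration giving 50% plaque reduction; mean of ≥2 experiments.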

[8] = test system: Vero; test: Tested in vitro for minimum inhibitory concentration against herpes simplex virus-2 (HSV-2) by plaque-reduction assay in vero cells; not active; assay type: functional, cell-based; details: Chlorocebus sabaeus; summary of the method: as §4
[9] = test system: Vero; test: Tested in vitro for minimum inhibitory concentration against herpes simplex virus-1 (HSV-1) 1142 strain by plaque-reduction assay in vero cells; assay type: functional; details: Chlorocebus sabaeus; summary of the method: as §4
[10] = test system: Vero; test: Tested in vitro for minimum inhibitory concentration against herpes simplex virus-1 (HSV-1) 2992 strain by plaque-reduction assay in vero cells; assay type: functional; details: Chlorocebus sabaeus; summary of the method: as §4
[11] = test system: Vero; test: Tested in vitro for minimum inhibitory concentration against herpes simplex virus-1 (HSV-1) F strain by plaque-reduction assay in vero cells; assay type: functional; details: Chlorocebus sabaeus; summary of the method: as §4
[12] = test system: Vero; test: Tested in vitro for minimum inhibitory concentration against herpes simplex virus-1 (HSV-1) KOS strain by plaque-reduction assay in vero cells; assay type: functional; details: Chlorocebus sabaeus; summary of the method: as §4
[13] = test system: Vero; test: Tested in vitro for minimum inhibitory concentration against herpes simplex virus-1 (HSV-1) KOS, ACG strain by plaque-reduction assay in vero cells; assay type: functional; details: Chlorocebus sabaeus; summary of the method: as §4
[14] = test system: Vero; test: Tested in vitro for minimum inhibitory concentration against herpes simplex virus-2 (HSV-2) 2011 strain by plaque-reduction assay in vero cells; assay type: functional; details: Chlorocebus sabaeus; summary of the method: as §4
[15] = test system: Vero; test: Tested in vitro for minimum inhibitory concentration against herpes simplex virus-2 (HSV-2) 2115 strain by plaque-reduction assay in vero cells; assay type: functional; details: Chlorocebus sabaeus; summary of the method: as §4
[16] = test system: Vero; test: Tested in vitro for minimum inhibitory concentration against herpes simplex virus-2 (HSV-2) curtis strain by plaque-reduction assay in vero cells; assay type: functional; details: Chlorocebus sabaeus; summary of the method: as §4
[17] = test system: Vero; test: Tested in vitro for minimum inhibitory concentration against herpes simplex virus-2 (HSV-2) 2011 strain by plaque-reduction assay in vero cells; details: Chlorocebus sabaeus

| SMILES | MTD [2] [mg/kg] | MIC [3] [mg/L] | MTL [4] [µg/mL] | MED [5] | minimal effective dose [6] [mg/kg] | also measured |
| --- | --- | --- | --- | --- | --- | --- |
| CCn1cc(C(=O)NO)c(=O)c2ccc(-c3ccncc3)cc21 | 100 | 6.8 (≈ 22 µM) | 25 |  |  | MED [1]: inactive |
| NC(=O)c1cn(-c2ccc(F)cc2F)c2cc(-c3ccncc3)ccc2c1=O | <25 | 2.2 (≈ 5.83 µM) | 3.1 | inactive |  |  |
| Cc1cc(-c2ccc3c(=O)c(C(N)=O)cn(-c4ccc(F)cc4)c3c2)on1 | >200 | 0.26 (≈ 0.716 µM) | >100 | inactive |  |  |
| NC(=O)c1cn(-c2ccccc2)c2cc(-c3ccncc3)ccc2c1=O | 50 | 0.78 (≈ 2.28 µM) | 6.25 |  | 25 |  |
| NC(=O)c1cn(-c2cccc(F)c2)c2cc(-c3ccncc3)ccc2c1=O | 50 | 0.71 (≈ 1.98 µM) | >25 |  | 50 |  |
| NC(=O)c1cn(-c2ccc(Br)cc2)c2cc(-c3ccncc3)ccc2c1=O | 50 | 0.47 (≈ 1.12 µM) | >12.5 |  | 50 |  |
| CCn1cc(C(=O)NNC)c(=O)c2ccc(-c3ccncc3)cc21 |  |  | 25 |  |  | MIC [7]: inactive |
| NC(=O)c1c(N)n(-c2ccc(F)cc2)c2cc(-c3ccncc3)ccc2c1=O | 50 | 0.33 (≈ 0.881 µM) | >100 |  | 50 |  |
| CCn1cc(C(=O)N(C)O)c(=O)c2ccc(-c3ccncc3)cc21 |  |  | 50 |  |  | MIC [8]: inactive |
| NC(=O)c1cn(C2CC2)c2cc(-c3ccncc3)ccc2c1=O | 25 | 4 (≈ 13.1 µM) | 25 | inactive |  |  |
| NC(=O)c1cn(-c2ccc(F)cc2)c2cc(-c3ccccc3)ccc2c1=O | >200 | 0.82 (≈ 2.29 µM) | 12.5 | inactive |  |  |
| NC(=O)c1cn(-c2ccc(F)cc2)c2cc(-c3cc[n+]([O-])cc3)ccc2c1=O | 100 |  | >12.5 |  | 25 | MIC [7]: inactive |
| Nc1nc2c(ncn2COCCO)c(=O)[nH]1 [ACYCLOVIR] | >200 | 1.3 (≈ 5.77 µM) | >200 |  | 12 | MIC [9]: 7.8 mg/L (≈ 34.6 µM); MIC [10]: 11 mg/L (≈ 48.8 µM); MIC [11]: 0.29 mg/L (≈ 1.29 µM); MIC [12]: 0.14 mg/L (≈ 0.622 µM); MIC [13]: 43 mg/L (≈ 191 µM); MIC [14]: 43 mg/L (≈ 191 µM); MIC [15]: 77 mg/L (≈ 342 µM); MIC [16]: 1.3 mg/L (≈ 5.77 µM) |
| CCn1cc(C(N)=O)c(=O)c2ccc(-c3c(C)cncc3C)cc21 | 25 | 9.9 (≈ 30.8 µM) | 12.5 | inactive |  |  |
| CCn1c(=O)c(C(N)=O)c(O)c2ccc(-c3ccncc3)cc21 | 100 | 2.1 (≈ 6.79 µM) | 6.25 |  | 100 |  |
| Cn1cc(C(N)=O)c(=O)c2ccc(-c3ccncc3)cc21 | 25 | 4.6 (≈ 16.5 µM) | >25 | inactive |  |  |
| NC(=O)c1cn(-c2ccc(Cl)cc2)c2cc(-c3ccncc3)ccc2c1=O | 100 | 0.4 (≈ 1.06 µM) | >25 |  | 50 |  |
| NC(=O)c1cn(-c2ccc(F)cc2)c2cc(-c3ccncc3)ccc2c1=O | 50 | 0.24 (≈ 0.668 µM) | 6.25 |  | 25 | MIC [9]: 0.18 mg/L (≈ 0.501 µM); MIC [10]: 0.24 mg/L (≈ 0.668 µM); MIC [11]: 0.13 mg/L (≈ 0.362 µM); MIC [12]: 0.23 mg/L (≈ 0.64 µM); MIC [13]: 0.32 mg/L (≈ 0.89 µM); MIC [15]: 0.13 mg/L (≈ 0.362 µM); MIC [16]: 0.24 mg/L (≈ 0.668 µM); MIC [17]: 0.15 mg/L (≈ 0.417 µM) |
| CCn1cc(C(N)=O)c(=O)c2ccc(-c3ccccn3)cc21 | 100 | 14 (≈ 47.7 µM) | 25 | inactive |  |  |
